# Hep lipid drop: hepatic lipid droplet formation modulation | inhibition, % at 6.5 µM | AID 1656 | 0.4% of 240,000 active | AML12 mouse hepatocytes, oleate lipid droplets, BODIPY imaging;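 active means lipid droplet intensity inhibited by at least 50%, with more than 500 cells counted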
#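 Assay system: AML12 mouse liver cells | Compound: 6.5 µM single-point dosing | Schedule: Overnight exposure | Technique: Fluorescence imaging, 20x objective, two fields per well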
# MEKK2wt PB1 HTS: raises or lowers MEK5 binding to wildtype human MEKK2 PB1 domain. Q9Y2U5. bead flow cytometry, Alexa488-MEK5 binding to MEKK2 WT; actives lie on both sides. binding response (% of control), % at 10 µM. 1.1% of 290,000 active. AID 1531; in the data active means binding response below about 67% or above about 130%
# MEKK2mut PB1 HTS: signal of MEK5 binding to mutant human MEKK2 PB1 domain; bead flow cytometry, Alexa488-MEK5 binding to MEKK2 mutant; percent response, % at 10 µM; 0.35% of 290,000 active; AID 1530; in the data active means percent response above about 24%, passing the limit was not always enough
# MEKK3 PB1 HTS: MEKK3-MEK5 PB1 interaction, increase or decrease | binding response (% of control), % at 10 µM | 1.4% of 290,000 active | AID 1529 | bead-based flow cytometry, Alexa488-MEK5 binding to MEKK3; actives lie on both sides; 0 = blocked by unlabeled MEK5, 100 = vehicle | Q99759;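 active means binding response more than 3 SD above or below the average of its plate-row segment, actives on both sides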;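 further: Alexa488 bead fluorescence after subtracting the streptavidin-only scavenger bead signal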
# Target sequence (Q99759 whole entry, looked up): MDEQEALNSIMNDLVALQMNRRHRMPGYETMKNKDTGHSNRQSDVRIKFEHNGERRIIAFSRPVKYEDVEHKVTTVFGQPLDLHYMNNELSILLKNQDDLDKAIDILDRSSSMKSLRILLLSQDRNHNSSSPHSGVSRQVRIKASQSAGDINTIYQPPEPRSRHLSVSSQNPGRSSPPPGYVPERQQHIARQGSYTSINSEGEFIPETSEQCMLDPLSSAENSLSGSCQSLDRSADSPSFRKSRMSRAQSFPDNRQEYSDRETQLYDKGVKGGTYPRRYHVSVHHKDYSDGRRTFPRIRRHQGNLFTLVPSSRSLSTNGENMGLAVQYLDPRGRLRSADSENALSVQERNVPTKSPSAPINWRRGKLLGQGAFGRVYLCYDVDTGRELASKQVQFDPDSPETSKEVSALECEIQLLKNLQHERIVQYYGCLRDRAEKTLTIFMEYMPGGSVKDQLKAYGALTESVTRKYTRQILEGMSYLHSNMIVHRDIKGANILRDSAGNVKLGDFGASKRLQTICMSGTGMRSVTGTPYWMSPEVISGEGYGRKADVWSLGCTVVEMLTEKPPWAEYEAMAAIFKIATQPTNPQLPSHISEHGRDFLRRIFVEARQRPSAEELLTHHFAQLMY
# MEKK2wt confirm: raises or lowers MEK5 binding to wildtype human MEKK2, retest. AID 1892. 2.4% of 5,900 active. binding response (% of control), % at 10 µM. bead flow cytometry, Alexa488-MEK5 binding to MEKK2 WT; actives lie on both sides. shares compounds with MEKK3 PB1 HTS; in the data active means binding response below about 16% or above about 210%; inactive means in between
# MEKK2mut-MEK5: signal of MEK5 binding to mutant human MEKK2, retest; shares compounds with MEKK3 PB1 HTS; bead flow cytometry, Alexa488-MEK5 binding to MEKK2 mutant; percent response, % at 10 µM; 2% of 5,900 active; in the data active means percent response mostly above about 71%, no sharp cut-off; inactive means mostly below about 38%;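 further: higher means compound restores mutant binding toward wildtype level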
# MEKK3 confirm: MEKK3-MEK5 PB1 inhibition, single concentration confirmation | binding response (% of control), % at 10 µM | bead flow cytometry, Alexa488-MEK5 binding to MEKK3; hits give low values | 1.8% of 5,900 active | shares compounds with MEKK3 PB1 HTS | AID 1894;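 active means binding response below 72% of control, or above a set upper limit, though filed actives all read lower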
# A number is an active result; - = inactive; . = no result shown; [ ] = remark or other dose. A selection: hits, their analogues and other compounds. The true share with any hit is near 2.6%.
SMILES,Hep lipid drop,MEKK2wt PB1 HTS,MEKK2mut PB1 HTS,MEKK3 PB1 HTS,MEKK2wt confirm,MEKK2mut-MEK5,MEKK3 confirm
CCN1CCN(Cc2ccc(NC(=O)c3ccc(C)c(NC(=O)C[C@@H]4NC(=O)[C@H](Cc5ccccc5)NC4=O)c3)cc2C(F)(F)F)CC1,-,-,-,-,.,.,.
Cc1cc(C)c([N+](=O)[O-])cc1-c1ccc(/C=N/c2c(-c3ccco3)nc3ccccn23)o1,.,-3.0[inhibitor],-,-,-,-,-
O=C(c1cc(COc2c(F)cccc2F)on1)N(Cc1ccccc1)CC1CC1,-,-,-,-,.,.,.
CCNC(=S)NC1CC2CCCC(C1)N2Cc1ccco1 (stereo not drawn),.,-,-,81[inhibitor],-,-,-
COc1ccc(C(CCN2CCCC(C)C2)c2c(OC)cc(OC)c3c(C)cc(=O)oc23)cc1 (stereo not drawn),-,138,-,-,-,-,-
C/C(=N\NC(=O)CO/N=C(\C)c1cccs1)c1ccc(N)cc1,-,-,-,-,.,.,.
O=C(NCCCN1CCCC1=O)c1cc(-c2cccnc2)nc2ccc(Cl)cc12,-,-,-,70.0[inhibitor],-,-,-
COc1cccc(OC)c1NC(=O)Cc1nn(C)c(=O)c2ccccc12,.,-,-,125.0,-,-,-
Cc1cccc(C)c1NC(=O)C(=O)NCCCN1CCOCC1,-,-,-,61[inhibitor],-,-,-
COc1ccc(/C(O)=C2/C(=O)C(=O)N(c3ccccn3)C2c2cccc(Cl)c2)cc1 (stereo not drawn),-,-,-,-,.,.,.
COc1cccc(CNc2cc(C)ccn2)c1O,-,-,27,-,-,-,-
O=[N+]([O-])c1cc(CN2CCCC2)ccc1Sc1ccc(Cl)cc1,-,149.0,-,-,-,-,-
Fc1ccc(N2CCN(Cc3nnc(-c4ccccc4)o3)CC2)cc1,-,-,-,135.0,-,-,-
Cc1ccc(Cn2cnc3ccccc32)cc1C,-,-,-,74[inhibitor],-,-,-
CCOC(=O)c1c(N)sc2c1CCC(C)C2 (stereo not drawn),.,-,-,-,.,.,.
Cc1cc(C)c(OCCNC(=O)c2ccccc2Sc2ccccc2C#N)c(C)c1,-,-,-,-,.,.,.
Cc1nonc1C(=O)N/N=C/c1ccc(O)cc1O,-,-,-,-,.,.,.
COc1cc(CNCCc2c[nH]c3ccccc23)ccc1OCc1ccccc1F,.,244,60,-,-,73,-
CN1CCN(CCCNC(=O)c2ccc(/C=C3/Sc4ccccc4N(Cc4cccc(Cl)c4)C3=O)cc2)CC1,-,224,65,-,209,73,-
CCN(CC)CCCNC(=S)N1CCN(c2nc(-c3ccc(F)cc3)cs2)CC1,-,186,27,-,-,-,-
COC(=O)C(CC(C)C)NC(=O)c1cccs1 (stereo not drawn),-,-,-,129,-,-,-
Cc1nc(NC2=NCN(CCc3ccccc3)CN2)nc2ccccc12,-,.,.,.,.,.,.
CC(C)CC(=O)N=C1SC2CS(=O)(=O)CC2N1Cc1ccccc1 (stereo not drawn),-,-,-,195.0,-,-,-
COc1ccc(CCN(C)CC(O)COc2ccc(C(C)=O)cc2OC)cc1OC (stereo not drawn),-,-,-,-,.,.,.
O=C(Cc1ccc(Cl)cc1)N1CCN(C(=O)c2ccco2)CC1,.,-,-,-,.,.,.
SMILES,Hep lipid drop,MEKK2wt PB1 HTS,MEKK2mut PB1 HTS,MEKK3 PB1 HTS,MEKK2wt confirm,MEKK2mut-MEK5,MEKK3 confirm
CC12CCC(C(=O)NNc3ccc([N+](=O)[O-])cc3)(OC1=O)C2(C)C (stereo not drawn),-,-,-,132,-,-,-
CCC(NC(=O)c1ccc2nc(Cc3ccc(OC)cc3)oc2c1)c1ccncc1 (stereo not drawn),-,-,-,-,.,.,.
CC(=O)c1ccc(NC(=O)CN2C(=O)COc3ccc(S(=O)(=O)N4CCCC4)cc32)cc1,-,-,-,-,.,.,.
Cc1ccc(S(=O)(=O)NCCNS(=O)(=O)c2ccc(C)cc2)cc1,-,-,-,-,.,.,.
CC(CCN1CCN=C1Nc1ccccc1)c1ccccc1 (stereo not drawn),.,-,-,-,.,.,.
NCC12CC3CC(C1)CC(c1ccc(Br)cc1)(C3)C2,-,153.0,-,-,-,-,-
C#CCN1c2ccccc2Sc2cccnc21,.,-,-,-,.,.,.
Oc1[nH]c2ccccc2c1C1=NCCCC1,.,-,-,-,.,.,.
Cc1cc(C)c2oc(C(=O)Nc3nnc(C(C)C)s3)cc(=O)c2c1,-,-,-,212,-,-,-
Cc1ccc(C(=O)COC(=O)c2cc(Cl)ccc2O)cc1[N+](=O)[O-],-,-,-,-,.,.,.
CC(=O)Nc1ccc(OCC(O)CN2C(C)CCCC2C)cc1 (stereo not drawn),-,-,-,-,.,.,.
COc1ccccc1C(=O)N/C(=C/c1ccco1)C(=O)Nc1cccc(C(=O)O)c1,-,-,-,-,.,.,.
COc1cccc2sc(N(CCCN(C)C)C(=O)c3sc4ccccc4c3Cl)nc12,-,211.0,63.0,-,-,-,-
COc1ccccc1NCC(O)COc1ccc(C(C)(C)C)cc1 (stereo not drawn),-,-,-,-,.,.,.
Cc1cnc(NC(=O)C2CC=CCC2)s1 (stereo not drawn),-,-,-,-,.,.,.
CCC(C)(C)NC(=O)C(c1ccc(OC)cc1)N(C(=O)CCC(=O)Nc1cc(C)on1)c1ccc2c(c1)OCCO2 (stereo not drawn),-,-,-,-,.,.,.
CCC1CCCCN1CC(=O)Nc1cc(OC)c(OC)cc1C#N (stereo not drawn),-,-,-,-,.,.,.
COC(=O)/C=C/CC(C)OS(N)(=O)=O (stereo not drawn),-,152.0,-,-,-,-,-
Cc1nn(C)c(C(=O)N2CCN(C(=O)c3ccco3)CC2)c1Br,-,34[inhibitor],-,-,-,-,-
COc1ccccc1Nc1nc(-c2sc(N)nc2C)cs1,.,-,-,-,.,.,.
COc1cccc(/C=C2\Sc3ccc(C(=O)NCc4cccnc4)cc3N(C)C2=O)c1,-,-,-,-,.,.,.
CCN(CC)C(=O)CSc1nnc(NC(=O)CCc2ccccc2)s1,-,-,-,156.0,-,-,-
COc1ccc(OCc2nc3c4cc(OC)c(OC)cc4nc(=S)n3[nH]2)cc1,-,-,-,128.0,-,-,-
OCCOCCOc1ccc(-c2nn[nH]n2)cc1,.,-,-,74[inhibitor],-,-,-
CC(C)Oc1ccc(Br)cc1/C=N\NC(N)=S,-,-,-,-,.,.,.

# Assay outcomes from PubChem BioAssay.
